According to ChEMBL document CHEMBL2440057, “Rational drug design based synthesis of novel arylquinolines as anti-tuberculosis agents” (Bioorg Med Chem Lett, 2013):
Values after ≈ are worked out from the molar mass of the structure shown.

What was measured:
[1] = test system: Mycobacterium tuberculosis; assay: Antitubercular activity against Mycobacterium tuberculosis H37Rv assessed as parasite growth inhibition after 7 days by resazurin microtitre assay; type: functional; settings: 168 h
Procedure, shortened: (§1)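 Mtb H37Rv was tested by resazurin microtitre assay (REMA) with twofold serial dilutions of compound. MIC was read visually as the lowest concentration preventing the dye's blue-to-pink colour change, since pink indicates growth.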

[2] = Selectivity index, ratio of CC50 for African green monkey Vero C1008 cells to MIC for Mycobacterium tuberculosis H37Rv; type: functional
Procedure, shortened: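 Selectivity index is CC50 from the MTT assay on Vero C1008 cells over MIC against Mtb H37Rv from the twofold-dilution REMA plate method, where MIC was read visually by the blue-to-pink resazurin change.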

[3] = Cytotoxicity against African green monkey Vero C1008 cells after 72 hrs by MTT assay; type: cell-based; settings: chlorocebus sabaeus
Procedure, shortened: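 Vero C1008 cells were tested in microtitre plates with an MTT viability read-out, and CC50 values were determined.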

[4] = test system: Mycobacterium tuberculosis; assay: Antitubercular activity against Mycobacterium tuberculosis H37Rv assessed as parasite growth inhibition; type: functional; procedure, shortened: as §1

SMILES: CCN(CC)CC(O)CN(Cc1ccccc1)Cc1cc2ccccc2nc1OC (centres undefined)
- MIC [1]: 40.6 µM (≈ 16.6 µg/mL)
- Selectivity Index [2]: 15.1
- CC50 at 72 h [3]: 613 µM

SMILES: CCN(CC)CC(O)CN(Cc1ccc(C)cc1)Cc1cc2ccccc2nc1OC (centres undefined)
- MIC [1]: 19.3 µM (≈ 8.14 µg/mL)
- Selectivity Index [2]: 52.21
- CC50 at 72 h [3]: 1010 µM

SMILES: CCN(CC)CC(O)CN(Cc1ccc(OC)cc1)Cc1cc2ccccc2nc1OC (centres undefined)
- MIC [1]: 79.1 µM (≈ 34.6 µg/mL)
- Selectivity Index [2]: 9.19
- CC50 at 72 h [3]: 727 µM

SMILES: CCN(CC)CC(O)CN(Cc1ccc(Cl)cc1)Cc1cc2ccccc2nc1OC (centres undefined)
- MIC [1]: 10.1 µM (≈ 4.44 µg/mL)
- Selectivity Index [2]: 80.41
- CC50 at 72 h [3]: 808 µM

SMILES: COc1nc2ccccc2cc1CN(Cc1ccccc1)CC(O)CN1CCOCC1 (centres undefined)
- MIC [1]: 97.1 µM (≈ 40.9 µg/mL)
- Selectivity Index [2]: 5.69
- CC50 at 72 h [3]: 553 µM

SMILES: COc1nc2ccccc2cc1CN(Cc1ccc(C)cc1)CC(O)CN1CCOCC1 (centres undefined)
- MIC [1]: 21.9 µM (≈ 9.53 µg/mL)
- Selectivity Index [2]: 40.4
- CC50 at 72 h [3]: 884 µM

SMILES: COc1ccc(CN(Cc2cc3ccccc3nc2OC)CC(O)CN2CCOCC2)cc1 (centres undefined)
- MIC [1]: 158 µM (≈ 71.5 µg/mL)
- Selectivity Index [2]: 5.86
- CC50 at 72 h [3]: 928 µM

SMILES: COc1nc2ccccc2cc1CN(Cc1ccc(Cl)cc1)CC(O)CN1CCOCC1 (centres undefined)
- MIC [1]: 20.2 µM (≈ 9.21 µg/mL)
- Selectivity Index [2]: 52.44
- CC50 at 72 h [3]: 1060 µM

SMILES: COc1nc2ccccc2cc1CN(Cc1ccccc1)CC(O)CN1CCCC1 (centres undefined)
- MIC [1]: 5.18 µM (≈ 2.1 µg/mL)
- Selectivity Index [2]: 152.86
- CC50 at 72 h [3]: 792 µM

SMILES: COc1nc2ccccc2cc1CN(Cc1ccc(C)cc1)CC(O)CN1CCCC1 (centres undefined)
- MIC [1]: 9.68 µM (≈ 4.06 µg/mL)
- Selectivity Index [2]: 115.02
- CC50 at 72 h [3]: 1110 µM

SMILES: COc1ccc(CN(Cc2cc3ccccc3nc2OC)CC(O)CN2CCCC2)cc1 (centres undefined)
- MIC [1]: 18.6 µM (≈ 8.12 µg/mL)
- Selectivity Index [2]: 35.59
- CC50 at 72 h [3]: 664 µM

SMILES: COc1nc2ccccc2cc1CN(Cc1ccc(Cl)cc1)CC(O)CN1CCCC1 (centres undefined)
- MIC [1]: 5.59 µM (≈ 2.46 µg/mL)
- Selectivity Index [2]: 160.57
- CC50 at 72 h [3]: 898 µM

SMILES: COc1nc2ccc(Br)cc2cc1[C@@H](c1ccccc1)[C@@](O)(CCN(C)C)c1cccc2ccccc12 [BEDAQUILINE]
- MIC [4]: 0.108 µM (≈ 0.06 µg/mL)

SMILES: NNC(=O)c1ccncc1 [ISONIAZID]
- MIC [1]: 15.3 µM (≈ 2.1 µg/mL)
- Selectivity Index [2]: 96
